KCNQ1 pot = potentiators or activators of KCNQ1 channel, primary screen, cell-based, thallium flux, high-throughput; Potassium voltage-gated channel subfamily KQT member 1 (Homo sapiens), P51787; CHO-K1 KCNQ1, thallium flux FluxOR fluorescence; hits give high values; B-score at 10 µM; 0.35% of 310,000 active;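 active means fluorescence ratio B-score, a plate-corrected score, at least three library SD, with initial intensity B-score within 5 SD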
Target sequence (P51787 whole entry, looked up): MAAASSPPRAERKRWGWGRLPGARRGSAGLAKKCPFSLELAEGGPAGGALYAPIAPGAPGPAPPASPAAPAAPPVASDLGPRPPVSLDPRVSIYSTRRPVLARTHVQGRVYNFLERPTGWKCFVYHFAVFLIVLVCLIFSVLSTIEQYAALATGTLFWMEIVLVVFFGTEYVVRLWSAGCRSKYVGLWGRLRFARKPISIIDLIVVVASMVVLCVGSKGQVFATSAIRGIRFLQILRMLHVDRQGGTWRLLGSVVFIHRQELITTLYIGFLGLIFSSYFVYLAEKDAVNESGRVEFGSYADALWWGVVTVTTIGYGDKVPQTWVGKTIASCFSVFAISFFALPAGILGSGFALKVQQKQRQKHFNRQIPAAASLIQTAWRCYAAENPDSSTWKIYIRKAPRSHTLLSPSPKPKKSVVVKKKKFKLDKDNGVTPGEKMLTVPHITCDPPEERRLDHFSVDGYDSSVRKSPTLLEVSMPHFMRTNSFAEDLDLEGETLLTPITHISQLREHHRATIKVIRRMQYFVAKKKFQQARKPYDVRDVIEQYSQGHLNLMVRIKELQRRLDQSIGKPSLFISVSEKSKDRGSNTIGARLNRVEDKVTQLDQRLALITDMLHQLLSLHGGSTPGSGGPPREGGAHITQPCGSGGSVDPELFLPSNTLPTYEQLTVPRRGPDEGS
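Assay system: stable KCNQ1 CHO-K1 line; medium: assay buffer, equal DMSO in all wells; timing: 90 min dye loading and 20 min compound exposure, both at room temperature; technique: kinetic FluxOR thallium fluorescence, 10-s 1-Hz baseline, 110-s post-stimulus read; read-out basis: B score of baseline-normalized fluorescence ratio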
KCNK9 block = KCNK9 potassium channel inhibitors, primary screen, HEK293 cells, thallium flux; Potassium channel subfamily K member 9 (Homo sapiens), Q9NPC2; FluxOR thallium flux fluorescence; hits give low values; B-score at 10 µM; 1.2% of 310,000 active;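 active means ratio B-score over 3 SD below the library mean, with starting fluorescence within 5 SD of its mean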;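 further: negative B-score means less thallium flux so channel inhibition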
KCNK3 inh = human KCNK3 channel inhibitors, primary screen, CHO cells, FluxOR thallium flux, B-score; 0.84% of 340,000 active; FluxOR fluorescence; hits give low values; AID 602410, 2012; Potassium channel subfamily K member 3 (Homo sapiens), O14649; B-score at 10 µM;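 active means B-score under library mean minus 4 SD, starting fluorescence ratio at most library mean plus 5 SD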;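 further: more negative B-score means stronger inhibition of thallium flux through KCNK3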
hERG protect = hERG rescue from dofetilide block, primary screen, cell-based, CHO-hERG, FluxOR thallium flux, dofetilide IC70; dofetilide IC70 present; activation (rescue from dofetilide block), less the hit threshold, % at 10 µM; 0.51% of 310,000 active; AID 1511, 2009;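 active means activation above the mean of controls blocked by dofetilide plus 5 SD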;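 further: thallium influx through hERG after potassium depolarization seen as dye fluorescence rise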
KCNQ1 block = inhibitors of human KCNQ1 channel, primary screen, cell-based, thallium flux, high-throughput | Potassium voltage-gated channel subfamily KQT member 1 (Homo sapiens), P51787 | CHO-K1 KCNQ1, FluxOR thallium flux fluorescence; hits give high values | B-score at 10 µM | 1.3% of 310,000 active;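 active means compounds whose thallium flux B-score, printed positive for inhibition, exceeds three library SD while starting fluorescence stays within three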;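 further: channel opened by potassium depolarization with thallium stimulus after 20 min compound exposure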
Kir21 block = inhibitors of mouse Kir2.1 inward-rectifier potassium channel | Inward rectifier potassium channel 2 (Mus musculus), P35561 | HEK293-Kir2.1, FluxOR thallium flux fluorescence; hits give low values | B-score at 10 µM | 0.85% of 310,000 active | AID 1672, 2009;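 active means fluorescence ratio B-score at or below minus 3 SD of library scores, with starting-brightness B-score within 2 SD, cut at about -4.2 in these data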;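 further: channel flux triggered by added potassium and thallium sulfate stimulus; B-score of peak minus minimum fluorescence over baseline after thallium stimulus; more negative B-score means stronger Kir2.1 block with less thallium influx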
KCNQ1 inh valid = KCNQ1 potassium channel inhibitors, confirmation, cell-based, Tl flux, duplicate. shares compounds with KCNQ1 block. KCNQ1 cell line, FluxOR thallium flux fluorescence. inhibition, % at 10 µM. 93% of 1,600 active. AID 588353, 2011;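 active means primary screen active, with duplicate mean exceeding buffer control mean plus 3 SD of buffer wells, cut at about 28% in these data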;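 further: 0% = buffer control ratio and 100% = XE991 inhibitor control ratio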
CHO Tl flux = thallium flux effects in parental CHO cells, counter-screen for KCNQ1 inhibitor project, cell-based, Tl flux. shares compounds with KCNQ1 block. parental CHO-K1, FluxOR thallium flux fluorescence ratio; hits give low values; zero means no signal rise above baseline. fluorescence ratio (Tl flux) at 10 µM. 21% of 1,600 active. AID 588366, 2011;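 active means mean of duplicate thallium-flux fluorescence ratios in parental host cells more than 5 SD below the buffer control mean, cut at about 0.38 in these data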;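 further: ratio is peak minus minimum fluorescence divided by baseline fluorescence; actives read low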
KCNQ1 ephys val = KCNQ1 channel inhibitors, confirmation, orthogonal assay, cell-based, automated electrophysiology; AID 624120, 2012; calls only at 10 µM; 20% of 490 active; KCNQ1-CHO cells, automated patch clamp current; shares compounds with KCNQ1 block;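 active means KCNQ1 current drop exceeding 3 SD of negative control wells, seen in both duplicate runs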;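 further: steady state current during a 2 s step from -80 to +40 mV; negative values mean current inhibition and positive values mean potentiation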
KCNQ2 inh = KCNQ2 channel inhibition, selectivity assay for KCNQ1 inhibitor project, cell-based; shares compounds with KCNQ1 block; KCNQ2 cells, FluxOR thallium flux fluorescence; inhibition, % at 10 µM; 71% of 1,600 active;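 active means mean percent inhibition of the KCNQ2 thallium signal more than 5 SD above the buffer-only control wells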;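 further: KCNQ2 expressed in CHO cells; 0% = buffer control wells and 100% = XE-991 inhibitor control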
KCNQ1 KCNE1 spec = KCNQ1/KCNE1 channel inhibition, selectivity assay for KCNQ1 inhibitor project, CHO-K1 cells, thallium flux, FluxOR | AID 652147, 2013 | 77% of 1,600 active | shares compounds with KCNQ1 block | FluxOR thallium flux fluorescence | inhibition, % at 10 µM;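 active means mean percent inhibition of duplicate wells above the buffer-only control mean plus 3 SD of those controls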;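 further: 0% = buffer only wells and 100% = XE-991 inhibitor control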
KCNK9 inh conf = KCNK9 potassium channel inhibitors, confirmation, HEK293 cells, thallium flux, duplicate; shares compounds with KCNK9 block; FluxOR thallium flux fluorescence; inhibition, % at 10 µM; 43% of 4,900 active;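 active means thallium signal inhibited by more than 5 SD of the compound-free buffer control wells, on both duplicate plates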;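 further: 0% = assay buffer control wells without compound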
Kir2-1 spec = mouse Kir2.1 channel inhibition, confirmation, selectivity assay for KCNK9 modulator project, cell-based, HEK293, thallium flux | shares compounds with KCNK9 block | Kir2.1 cells, FluxOR thallium flux fluorescence | inhibition, % at 10 µM | 4% of 4,900 active | AID 492993, 2010;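 active means thallium signal drop more than 5 SD beyond the mean of the no-compound control wells, seen in both duplicate plates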;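 further: signal is fluorescence rise after thallium addition divided by baseline fluorescence; plate controls were assay buffer only for no effect and full block by chlorpromazine control for full effect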
HEK293 Tl ctr = thallium flux in non-induced HEK293 cells, confirmation, counter-screen for KCNK9 inhibitor project, cell-based, second counter screen, non-induced KCNK9-HEK293; AID 492997, 2010; FluxOR thallium flux; 40% of 4,900 active; inhibition, % at 10 µM; shares compounds with KCNK9 block;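 active means thallium signal drop beyond 5 SD of the untreated control mean, on both duplicate plates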;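 further: plate controls were buffer only IC0 wells for no effect and SID17386958 at its maximal inhibitory level for full effect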
KCNK3 confirm = retest of human KCNK3 channel inhibitors, confirmation, CHO cells, FluxOR thallium flux, triplicate | AID 651638, 2012 | 99% of 2,400 active | FluxOR fluorescence; 0% buffer, 100% carvedilol maximal block | ratio percent of control, % at 10 µM | shares compounds with KCNK3 inh;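 active means ratio percent of control, averaged over triplicates, above buffer control mean plus 5 SD, cut at about 64% in these data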;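 further: ratio is the fluorescence rise from min to max over baseline after thallium stimulus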
KCNK3 uninduced = thallium flux inhibition in non-induced cells, primary screen, counter-screen for KCNK3 inhibitor project, cell-based, non-induced KCNK3 line, FluxOR thallium, triplicate; non-induced KCNK3 parental cells; hits give low values; AID 651747, 2012; thallium flux ratio (lower = more inhibition) at 10 µM; shares compounds with KCNK3 inh; 40% of 2,400 active;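 active means thallium flux ratio, averaged over three wells, more than 5 SD below the buffer control mean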;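 further: host cells are CHO cells without KCNK3 induction; ratio is peak minus trough fluorescence over baseline then normalized to buffer controls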
* hit, by the source's call; i = inactive; / = no result shown; + = active, no number. This is a sample that favours compounds with a hit; in the whole collection about 3.7% have one here.

SMILES	KCNQ1 pot	KCNK9 block	KCNK3 inh	hERG protect	KCNQ1 block	Kir21 block	KCNQ1 inh valid	CHO Tl flux	KCNQ2 inh	KCNQ1 KCNE1 spec	KCNK3 confirm	KCNK3 uninduced	others
Cc1cccc(NC(=O)c2cc([N+](=O)[O-])ccc2NC2CCCCC2)c1	i	i	i	-3	i	-0.05	/	/	/	/	/	/
CCc1nc(SCC(=O)c2ccc3c(c2)OCCO3)c2ccccc2n1	i	i	i	-10	i	-1	/	/	/	/	/	/
COc1ccc2nc3c(cc2c1)c(NC(=O)c1cccs1)nn3CC(C)C	i	-9*	-9.8*	-14	6*	0.98	144*	0.29*	127%*	+	94*	0.15*	KCNK9 inh conf=i;Kir2-1 spec=i;HEK293 Tl ctr=i
CCOc1ccc(OCC)c(NC(=O)CN2CCN(c3cccc(C)c3)CC2)c1	i	i	i	-6	i	1.1	/	/	/	/	/	/
Brc1ccc(Oc2ncc(CN3CCN(c4ccccc4)CC3)s2)cc1	i	i	i	-2	i	-0.84	/	/	/	/	/	/	KCNK9 inh conf=i;Kir2-1 spec=i;HEK293 Tl ctr=i
CCOC(=O)C1CCN(C(=O)c2ccc(Oc3cc(Cl)cc(Cl)c3)o2)CC1	i	i	i	-1	i	0.1	/	/	/	/	/	/	KCNK9 inh conf=i;Kir2-1 spec=i;HEK293 Tl ctr=i
Cc1nc(N2CCN(c3ccccc3O)CC2)c2c(-c3ccccc3)csc2n1	i	i	-9.9*	-12	18*	1.2	54*	0.42	89%*	88%*	116*	0.11*
CC(=O)c1sc2nc(-c3cccs3)cc(C(F)(F)F)c2c1N	i	-9.1*	i	-4	7*	-3.7	104*	0.29*	i	154%*	/	/	KCNK9 inh conf=42%*;Kir2-1 spec=30%*;HEK293 Tl ctr=66%*
O=C(CSCc1ccccc1)N1CCN(c2ccccc2)CC1	i	i	i	-6	i	-0.88	/	/	/	/	/	/
CCCNC(=S)N1CCN(c2nc(C)nc3sc4c(c23)CCCC4)CC1	i	i	-9.5*	-13	8*	0.47	112*	0.41	135%*	170%*	134*	0.14*	KCNQ1 ephys val=i
CC(C)OCCCNc1nc(-c2ccccc2)nc2ccccc12	i	i	-10*	-24	7*	1.6	88*	0.48	117%*	152%*	123*	i	KCNQ1 ephys val=i
CCCCNC(=S)Nc1ccc(Oc2ccccc2)cc1	i	-7.5*	-9.7*	-22	6*	-0.6	39*	0.54	i	68%*	96*	i
Cc1ccc(Cn2c(SCC(=O)N3CC(=O)Nc4ccccc43)nc3ccccc3c2=O)cc1	i	i	i	-2	i	-1.1	/	/	/	/	/	/	KCNK9 inh conf=i;Kir2-1 spec=i;HEK293 Tl ctr=i
CCOc1ccccc1N1CCN(c2ncnc3scc(-c4ccc(OC)cc4)c23)CC1	i	-6.8*	-9.4*	-35	8*	-1.8	142*	0.35*	141%*	174%*	140*	0.11*
CCOC(=O)c1ccccc1NC(=O)Cc1ccc(OC)c(S(=O)(=O)N2CCOCC2)c1	/	/	i	/	/	/	/	/	/	/	/	/
Cc1cccc2nc(-c3cccnc3)c(NCCC(C)C)n12	i	-9.1*	-10*	4.9*	11*	-0.64	139*	0.37*	119%*	157%*	141*	0.13*	KCNK9 inh conf=37%*;Kir2-1 spec=i;HEK293 Tl ctr=36%*
CCN(CC)S(=O)(=O)c1ccc2oc(SCc3ccc(F)cc3)nc2c1	i	-8.7*	-11*	-12	9*	-1	82*	0.45	80%*	102%*	100*	i	KCNK9 inh conf=36%*;Kir2-1 spec=i;HEK293 Tl ctr=41%*
CCc1ccc(N(C(=O)c2snc(C(N)=O)c2N)C(C(=O)NCC2CCCO2)c2cccs2)cc1 (stereo not drawn)	i	i	i	-18	i	3.1	/	/	/	/	/	/	KCNK9 inh conf=i;Kir2-1 spec=i;HEK293 Tl ctr=i
Cn1cc(/C=C2\SC(=S)N(NC(=O)c3cccc(Cl)c3)C2=O)c2ccccc21	/	/	i	/	/	/	/	/	/	/	/	/

Assay outcomes as filed in PubChem BioAssay.
